ChEMBL document CHEMBL1126690, “2'-substituted chalcone derivatives as inhibitors of interleukin-1 biosynthesis” (J Med Chem, 1993)

Species: Homo sapiens
Experiment: (§1) Inhibition of the production of Interleukin-1-beta from human peripheral blood monocytes stimulated with lipopolysaccharide (LPS) at 10 uM
Format: functional

Point of comparison: `COc1cc(OC)c(C(=O)/C=C(\C)c2ccccc2)c(OC)c1`, inhibition at 10 µM 0%. Against it:
- O=C(O)c1ccccc1C(=O)/C=C/c1ccccc1 — higher, 37%
- O=C(/C=C/c1ccccc1)c1ccc([N+](=O)[O-])cc1 — the same, 0%
- COC(=O)c1ccc(C(=O)/C=C/c2ccccc2)cc1 — higher, 5%
- COc1cc(OC)c(C(=O)C=C(c2ccccc2)c2ccccc2)c(OC)c1 — the same, 0%
- CCOc1ccc(C(=O)/C=C/c2ccccc2)cc1 — higher, 15%
- COc1ccc(C(=O)/C=C/c2ccccc2)cc1OC [3',4'-DIMETHOXYCHALCONE] — higher, 44%
- COc1ccc(C(=O)/C=C/c2ccccc2)cc1 [4'-METHOXYCHALCONE] — higher, 29%

Species: Homo sapiens
Experiment: (§2) Inhibition of the production of Interleukin-1-beta from human peripheral blood monocytes stimulated with lipopolysaccharide (LPS)
Format: functional
Outline: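 Drug in DMSO (1.0 μL) added, 60 min preincubation, then LPS (Salmonella typhimurium; 1.0 μg/mL stock, 20 μL/well). After 20 h, supernatant IL-1β by ELISA; MTT viability on cells.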

Point of comparison: `COc1cc(OC)c(C(=O)/C=C/c2cccnc2)c(OC)c1`, IC50 1.33 µM. Against it:
- COC(=O)c1cccc(/C=C/C(=O)c2c(OC)cc(OC)cc2OC)c1 — within 1.5-fold, 1.65 µM
- O=C(/C=C/c1ccccc1)c1ccccn1 — 4.7-fold higher, 6.2 µM
- O=C(/C=C/c1ccccc1)c1ccccc1[N+](=O)[O-] — within 1.5-fold, 1.52 µM
- O=C(/C=C/c1ccccc1)c1cccs1 — 4.3-fold higher, 5.75 µM
- COc1cc(OC)c(C(O)/C=C/c2ccccc2)c(OC)c1 (configuration not stated) — 4.1-fold higher, 5.4 µM
- COc1cc(OC)c(C(=O)/C(C)=C/c2ccccc2)c(OC)c1 — 3.9-fold higher, 5.17 µM
- COC(=O)c1ccccc1C(=O)/C=C/c1ccc(C(=O)Nc2nccs2)cc1 — 1.5-fold higher, 2.03 µM
- COc1cc(OC)c(C(=O)/C=C/c2ccc(C(=O)N(C)c3nccs3)cc2)c(OC)c1 — within 1.5-fold, 1.01 µM
- COc1cc(OC)c(C(=O)/C=C/c2ccncc2)c(OC)c1 — 2.2-fold lower, 0.592 µM
- COc1cc(OC)c(C(=O)/C=C/c2ccccn2)c(OC)c1 — 2.2-fold lower, 0.596 µM
- COc1ccccc1C(=O)/C=C/c1ccccc1 — 1.7-fold higher, 2.23 µM
- COc1cccc(/C=C/C(=O)c2ccccc2)c1OC — 1.5-fold higher, 2 µM
- CCOc1ccccc1C(=O)/C=C/c1ccccc1 — 2.2-fold lower, 0.609 µM
- O=C(/C=C/c1ccccc1)c1ccccc1C(F)(F)F — 1.8-fold lower, 0.748 µM
- CN(C)c1ccccc1C(=O)/C=C/c1ccccc1 — within 1.5-fold, 1.77 µM
- O=C(/C=C/c1ccccc1)c1ccccc1OCc1ccccc1 — 1.7-fold higher, 2.23 µM
- COc1cc(OC)c(C(=O)/C=C/c2cccc(C(=O)Nc3nccs3)c2)c(OC)c1 — 2.6-fold lower, 0.503 µM
- CC(=O)Nc1ccccc1C(=O)/C=C/c1ccccc1 — within 1.5-fold, 1.73 µM
- COc1cc(OC)c(C(=O)/C=C/c2cccc(C(=O)O)c2)c(OC)c1 — 5.1-fold higher, 6.76 µM
- COc1cc(C(=O)/C=C/c2ccccc2)cc(OC)c1OC — within 1.5-fold, 1.84 µM
- COc1cc(OC)c(C(=O)/C=C/c2cccc(C(=O)Nc3cccnc3)c2)c(OC)c1 — within 1.5-fold, 1.63 µM
- COc1cc(OC)c(C(=O)/C=C/c2ccc(C(=O)N(C)C)cc2)c(OC)c1 — 2.1-fold higher, 2.8 µM
- COc1cc(OC)c(C(=O)/C=C/c2cccc(C(=O)Nc3ccccc3)c2)c(OC)c1 — 2.3-fold lower, 0.577 µM
- COc1cccc(/C=C/C(=O)c2c(OC)cc(OC)cc2OC)c1 — within 1.5-fold, 1.8 µM
- COc1cccc(C(=O)/C=C/c2ccccc2)c1OC — within 1.5-fold, 1.67 µM
- COc1cc(OC)c(C(=O)/C=C/c2ccnc3ccccc23)c(OC)c1 — 4.3-fold lower, 0.311 µM
- COc1cc(OC)c(C(=O)/C=C/c2ccc(C(=O)O)cc2)c(OC)c1 — 4.7-fold higher, 6.23 µM
- COc1cc(OC)c(C(=O)/C=C/c2ccc(C(N)=O)cc2)c(OC)c1 — within 1.5-fold, 1.79 µM
- COc1cccc(OC)c1C(=O)/C=C/c1ccccc1 — within 1.5-fold, 1.15 µM
- COc1ccc(C(=O)/C=C/c2ccccc2)c(OC)c1OC — within 1.5-fold, 1.71 µM
- CN(C)C(=O)c1ccccc1C(=O)/C=C/c1ccccc1 — 4.1-fold higher, 5.5 µM
- COc1cc(OC)c(C(=O)/C=C/c2ccc(C(=O)Nc3nccs3)cc2)c(OC)c1 — 3.7-fold lower, 0.355 µM
- O=C(/C=C/c1ccccc1)c1ccccc1Br — within 1.5-fold, 1.66 µM
- COc1cc(OC)c(C(=O)/C=C/c2c(F)cccc2F)c(OC)c1 — within 1.5-fold, 1.29 µM
- Cc1cc(C)c(C(=O)/C=C/c2ccccc2)c(C)c1 — 4.9-fold higher, 6.5 µM
- COc1cc(OC)c(C(=O)/C=C/c2ccc(C(=O)Nc3ccccc3)cc2)c(OC)c1 — 1.7-fold lower, 0.803 µM
- COc1cc(OC)c(C(=O)/C=C/c2ccc(C(=O)Nc3cccnc3)cc2)c(OC)c1 — 1.7-fold lower, 0.793 µM
- COc1ccc(/C=C/C(=O)c2ccccc2)cc1OC — 1.8-fold higher, 2.33 µM
- COC(=O)c1ccccc1C(=O)/C=C/c1ccccc1 — within 1.5-fold, 1.95 µM
- O=C(/C=C/c1ccccc1)c1ccccc1NS(=O)(=O)C(F)(F)F — 4.4-fold higher, 5.85 µM
- CCOc1ccccc1C(=O)/C=C/c1ccncc1 — within 1.5-fold, 1.65 µM
- COc1cc(OC)c(C(=O)/C=C/c2nccn2C)c(OC)c1 — 2.9-fold higher, 3.8 µM
- COc1cc(OC)c(C(=O)/C=C/c2cnccn2)c(OC)c1 — 1.9-fold lower, 0.693 µM
- COC(=O)c1ccc(/C=C/C(=O)c2c(OC)cc(OC)cc2OC)cc1 — within 1.5-fold, 1.93 µM
- O=C(/C=C/c1ccccc1)c1c(Cl)cccc1Cl — within 1.5-fold, 1.08 µM
- O=C(/C=C/c1ccccc1)c1c2ccccc2cc2ccccc12 — within 1.5-fold, 1.41 µM
- O=C(/C=C/c1ccccc1)c1ccccc1O [2'-HYDROXYCHALCONE] — 3.2-fold higher, 4.3 µM
- O=C(/C=C/c1ccccc1)c1ccc(O)cc1 [4'-HYDROXYCHALCONE] — 4.6-fold higher, 6.13 µM
- O=C(/C=C/c1ccccc1)c1ccccc1 [CHALCONE] — 4.7-fold higher, 6.28 µM

Species: Homo sapiens
Experiment: as §1
Format: functional
Outline: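 Elutriated human monocytes in RPMI 1640 + 5% FBS, drug added in DMSO 60 min before LPS (Salmonella typhimurium). Tested at 10 μM, the highest concentration assayed. After 20 h, supernatant IL-1β measured by ELISA in duplicate; percent inhibition vs control; MTT viability checked.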

Point of comparison: `COc1cc(OC)c(C(=O)NCc2ccccc2)c(OC)c1`, inhibition at 10 µM 0%. Against it:
- COc1cc(C(=O)/C=C/c2ccc(N(C)C)cc2)cc(OC)c1OC — the same, 0%
- CS(=O)(=O)Nc1ccccc1C(=O)/C=C/c1ccccc1 — the same, 0%
- COc1cc(OC)c(C/C=C/c2ccccc2)c(OC)c1 — the same, 0%
- COc1cc(OC)c(C(=O)CCc2ccccc2)c(OC)c1 — the same, 0%
- O=C(Nc1nccs1)c1ccc(/C=C/C(=O)c2ccccc2C(=O)O)cc1 — higher, 22%
- COc1cc(OC)c(NC(=O)/C=C/c2ccccc2)c(OC)c1 — the same, 0%
- COc1cc(OC)c(C(=O)c2ccc(-c3ccccc3)cc2)c(OC)c1 — higher, 26%

System: Mus musculus
Experiment: In vivo activity expressed as percentage survival at 600 mg/kg in mouse septic shock model
Format: functional
Outline: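 Female C57Bl/6 mice (18–20 g), groups of 10, given LPS ip (E. coli 0127:B8, in 0.9% saline, 40 mg/kg). Compound in 0.25% methylcellulose (beadmilled 60 min) dosed orally by gavage 20 min later (0.1 mL/g), then every 4 h for 24 h; vehicle controls. Deaths recorded over 3 days; percent survival, χ² at p<0.05, mean of three experiments.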

Point of comparison: `COc1cc(OC)c(C(=O)/C=C/c2ccc(C(=O)Nc3nccs3)cc2)c(OC)c1`, survival at 600 mg/kg 55%. Against it:
- COC(=O)c1ccccc1C(=O)/C=C/c1ccc(C(=O)Nc2nccs2)cc1 — lower, 30%
- COc1cc(OC)c(C(=O)/C=C/c2ccc(C(=O)Nc3cccnc3)cc2)c(OC)c1 — lower, 50%
- COC(=O)c1ccccc1C(=O)/C=C/c1ccccc1 — lower, 20%

Species: Homo sapiens
Experiment: as §2
Format: functional
Outline: (§3)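 Human monocytes elutriated from whole blood, 2×10^6 cells/well in RPMI 1640 + 5% FBS. Drug in DMSO (1.0 μL) added, 60 min preincubation, then LPS (Salmonella typhimurium; 1.0 μg/mL stock, 20 μL/well). After 20 h, supernatant IL-1β by ELISA; MTT viability on cells.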

For `COc1cc(OC)c(C(/C=C/c2ccccc2)=N/O)c(OC)c1`, the Inhibition was 34%.

Species: Homo sapiens
Experiment: Inhibition of the production of Interleukin-1-beta from human peripheral blood monocytes stimulated with lipopolysaccharide (LPS).
Format: functional
Outline: as §3

`COc1cc(OC)c(C(=O)/C=C/c2ccccc2)c(OC)c1` gave an IC50 of 1.25 µM.
